Reference: ChEMBL document CHEMBL1795215, “Design, synthesis and biological assessment of novel N-substituted 3-(phthalimidin-2-yl)-2,6-dioxopiperidines and 3-substituted 2,6-dioxopiperidines for TNF-α inhibitory activity” (Bioorg Med Chem, 2011)

Tests used:
RAW264.7 [1] = experiment: Inhibition of LPS-induced TNFalpha production in mouse RAW264.7 cells assessed as TNFalph activity at 30 uM by ELISA relative to thalidomide; assay type: functional
Summary of the method: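 LPS-stimulated RAW 264.7 cells were treated at 30 μM, and TNF-α in the medium was measured by mouse TNF-α ELISA as % of vehicle control (n = 3). Fold activity relative to thalidomide = (100 − compound TNF-α % control)/(100 − thalidomide TNF-α % control).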

RAW264.7 [2] = experiment: Inhibition of LPS-induced TNFalpha production in mouse RAW264.7 cells assessed as TNFalph activity at 30 uM by ELISA relative to untreated control; assay type: functional; parameters: scale not given: the % may be the effect or the level left
Summary of the method: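 RAW 264.7 cells were cultured and exposed to compound at 30 μM together with LPS. TNF-α protein in the culture medium was quantified by a mouse TNF-α-specific ELISA and expressed as % of the appropriate control. Values are mean ± S.E.M., n = 3, with Student's t-test (P<0.05 significant).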

[3] = Toxicity against mouse RAW264.7 cells assessed as cell viability at 30 uM by Cell titer 96 squeous one solution cell proliferation assay untreated control; assay type: cell-based; details: read-out: Activity
Summary of the method: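 Viability of RAW 264.7 cells given 30 μM compound with LPS was read by CellTiter 96 Aqueous One tetrazolium dye formation, with absorbance at 490 nm. Results are % change in O.D. versus the appropriate control, mean ± S.E.M., n = 3, with Student's t-test (P<0.05 significant).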

| SMILES | fold change (FC) (RAW264.7 [1]) | Activity (RAW264.7 [2]) [%] | viability at 30 µM [3] [%] |
| --- | --- | --- | --- |
| O=C1CCC(N2Cc3ccccc3C2=O)C(=O)N1CSC(=S)NC1CCCCC1 (stereo unspecified) | 45 | 55 | 103 |
| O=C1CCC(N2Cc3ccccc3C2=O)C(=O)N1CSC(=S)N1CCCCC1 (stereo unspecified) | 4 | 96 | 112 |
| O=C1CCCC(=O)N1CN1C(=O)CCC(N2Cc3ccccc3C2=O)C1=O (stereo unspecified) | 21 | 79 | 102 |
| O=C1CCC(N2Cc3ccccc3C2=O)C(=O)N1CN1C(=S)CCCC1=S (stereo unspecified) | 37 | 63 | 94 |
| O=C1CCC(N2Cc3ccccc3C2=O)C(=O)N1CN1C(=O)c2ccccc2C1=O (stereo unspecified) | 12 | 88 | 98 |
| O=C1CCC(N2Cc3ccccc3C2=O)C(=O)N1CN1C(=S)c2ccccc2C1=S (stereo unspecified) | 48 | 52 | 82 |
| O=C1CCC(N2S(=O)(=O)c3ccccc3S2(=O)=O)C(=O)N1 (stereo unspecified) | 45 | 55 | 109 |
| N=C1N/C(=N\C2CCC(=O)NC2=O)c2ccccc21 (stereo unspecified) | 39 | 61 | 116 |
| N=C1c2ccccc2C(=O)N1C1CCC(=O)NC1=O (stereo unspecified) | 33 | 67 | 84 |
| O=C1CCC(N2C(=O)c3cccnc3C2=O)C(=O)N1 (stereo unspecified) | -4 | 104 | 95 |
| O=C1CCC(N2C(=O)c3ccncc3C2=O)C(=O)N1 (stereo unspecified) | 4 | 96 | 96 |
| Nc1cccc2c1CN(C1CCC(=O)NC1=O)C2=O (stereo unspecified) [LENALIDOMIDE] | -9 | 109 | 106 |
